Source: article PMC5759846 (Infection and Drug Resistance, 2018)

Legend:
[1] = introduction; ref [15]–[17]; cited from earlier work
[2] = Serum teicoplanin trough concentration; type: in vivo, Chinese patients; details: day 4
Outline: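 Day-4 serum (2–3 mL, additive-free tubes, spun 3,500 rpm 10 min) drawn 30 min before maintenance dose; trough measured by HPLC. Cure or failure judged days 5–7 after last dose from symptoms, laboratory and bacteriological findings. Target 15–30 mg/L; mean ± SD.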

[3] = introduction; ref [15]–[17]; cited from earlier work; remark: listed apart in the source
[4] = Group B, n=30, loading 400 mg q12h x3, maintenance 400 mg/day
[5] = Group C, n=17, loading 400 mg q12h x2, maintenance 200 mg/day
[6] = Group D, n=30, loading 400 mg q12h x1-3, maintenance 200 mg/day

teicoplanin
plasma protein-binding rate [1]: over 90%
Mean teicoplanin Cmin for a failure ([2]; 38 patients with failed response, all groups, mean ± SD, SD): 10010 ± 2370 ng/mL
Mean teicoplanin Cmin for a successful response ([2]; 75 patients with clinical cure, all groups, mean ± SD, SD): 18920 ± 5120 ng/mL
Proportion of patients achieving target range Cmin 15–30 mg/L [2, 4]: 66.67%
Proportion of patients with Cmin 10–30 mg/L [2, 4]: 86.67%
Proportion of patients achieving target range Cmin 15–30 mg/L [2, 5]: 70.59%
Proportion of patients with Cmin 10–30 mg/L [2, 5]: 88.23%
Proportion of patients achieving target range Cmin 15–30 mg/L [2, 6]: 23.33%
Proportion of patients with Cmin 10–30 mg/L [2, 6]: 70%
elimination half-life [3]: 30 to 180 h
